STEP block = inhibitors of human striatal-enriched phosphatase STEP; AID 588621; inhibition, % at 20 µM; 360,000 tested, 0.25% active; recombinant STEP, OMFP fluorogenic substrate, fluorescence; P54829;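 active = inhibition at 20 µM, scaled per plate between control wells, above about 37%, limit read from the data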
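Also added – OMFP at 25 µM · Test system – STEP tyrosine phosphatase · Technique – FITC-channel fluorescence of OMFP product · Schedule – 20 min at room temperature, dark · Evaluation – control-normalized % inhibition with plate pattern correction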
SUMO1-SIM PPI = alters human SUMO1 binding to SIM partners; P63165; AID 602429; SUMO1 binding to a labelled peptide, TR-FRET, 1 h; 360,000 tested, 0.33% active; inhibition, % at 20 µM; in the data active = inhibition above about 37%
DNMT1 block = inhibitors of human DNMT1. 360,000 tested, 0.83% active. DNMT1 molecular beacon, Hinp1I cleavage, fluorescence. AID 588458. inhibition (reported as % activation of signal), % at 10 µM. P26358; in the data active = inhibition above about 50%
Target sequence (P26358 504-1616 limits assumed): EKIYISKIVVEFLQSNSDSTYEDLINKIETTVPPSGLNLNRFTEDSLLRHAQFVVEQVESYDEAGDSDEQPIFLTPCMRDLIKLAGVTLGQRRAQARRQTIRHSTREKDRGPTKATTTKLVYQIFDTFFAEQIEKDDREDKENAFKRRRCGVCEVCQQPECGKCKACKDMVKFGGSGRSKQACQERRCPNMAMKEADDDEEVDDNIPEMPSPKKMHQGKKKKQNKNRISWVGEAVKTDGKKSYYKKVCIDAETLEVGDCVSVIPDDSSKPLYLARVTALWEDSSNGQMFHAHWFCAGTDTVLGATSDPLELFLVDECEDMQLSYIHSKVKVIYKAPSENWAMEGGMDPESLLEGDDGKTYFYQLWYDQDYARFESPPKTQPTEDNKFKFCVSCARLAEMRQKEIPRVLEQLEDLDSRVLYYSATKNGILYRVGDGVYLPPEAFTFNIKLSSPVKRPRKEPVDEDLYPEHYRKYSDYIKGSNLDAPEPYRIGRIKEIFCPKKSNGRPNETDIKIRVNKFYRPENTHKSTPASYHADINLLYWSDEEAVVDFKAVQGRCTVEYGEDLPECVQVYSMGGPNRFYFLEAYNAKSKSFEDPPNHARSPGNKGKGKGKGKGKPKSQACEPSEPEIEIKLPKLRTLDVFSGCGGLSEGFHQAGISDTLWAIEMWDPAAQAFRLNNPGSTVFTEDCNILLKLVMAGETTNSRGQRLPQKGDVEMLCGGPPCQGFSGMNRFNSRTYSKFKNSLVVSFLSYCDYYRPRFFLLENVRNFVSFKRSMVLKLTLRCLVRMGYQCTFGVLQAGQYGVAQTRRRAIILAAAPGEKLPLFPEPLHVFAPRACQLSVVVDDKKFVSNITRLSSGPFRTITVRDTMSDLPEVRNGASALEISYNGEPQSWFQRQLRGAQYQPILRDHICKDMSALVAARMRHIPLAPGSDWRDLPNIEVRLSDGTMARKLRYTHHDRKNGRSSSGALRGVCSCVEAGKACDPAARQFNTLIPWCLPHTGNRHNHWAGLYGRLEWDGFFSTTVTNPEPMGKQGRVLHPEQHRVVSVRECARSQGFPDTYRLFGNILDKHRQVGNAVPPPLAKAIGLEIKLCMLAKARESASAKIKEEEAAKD
HKDC1 inh = blocks human hexokinase HKDC1 activity. Q2TB90. AID 493160. inhibition, % at 20 µM. 340,000 tested, 0.16% active. recombinant HKDC1, G6PDH/diaphorase resazurin coupled fluorescence;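 active = inhibition above about 35% when tested at 20 µM, limit read from the data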
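Test system: HK5 enzyme. Quantity: 5 µg/mL HK5 final. Reagent: glucose and ATP substrates. Schedule: 90 min reaction incubation at room temperature, dark. Technique: resazurin-to-resorufin fluorescence via G6PDH and diaphorase coupling, 525/613 nm. Control set: DMSO wells with and without enzyme mix.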
Scp1 inh = inhibitors of human Scp-1 phosphatase; Q9GZU7; Recombinant Scp1, phosphopeptide, malachite green phosphate absorbance; 340,000 tested, 0.88% active; AID 493091; inhibition, % at 20 µM;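 active = inhibition above about 50% at 20 µM, limit read from the data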
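Material – SCP-1 phosphatase catalytic domain, residues 76-261 · Buffer or medium – Acidic Tris acetate buffer with magnesium and detergent · Also added – Phospho 17-mer peptide substrate · Compound – single 20 µM dose, 1% DMSO · Times – 45 min room-temperature reaction, 5 min colour, 30 min stabiliser · Technique – Phosphate-binding colour reagent, absorbance read at 630 nm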
LMPTP inh = LMPTP (human) inhibition. inhibition, % at 20 µM. recombinant LMPTP-A, OMFP fluorogenic substrate, fluorescence intensity. 360,000 tested, 0.22% active. AID 651560;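 active = compounds that cut the enzyme signal by at least half of the control window in the single-dose screen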
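Assay system: LMPTP-A phosphatase enzyme | Input: 0.625 nM enzyme | Also added: Fluorogenic phosphatase substrate OMFP at 400 µM final | Compound dosing: One test concentration per compound, 20 µM, with 3% DMSO overall | Schedule: 50 min enzyme reaction at room temperature, protected from light | Signal: Fluorescence intensity | Benchmarks: no-enzyme and uninhibited controls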
Scp-1 conf = Scp-1 (human) inhibition, single-dose confirmed | shares compounds with Scp1 inh | recombinant SCP-1 catalytic domain, phosphate release, malachite green absorbance | inhibition, % at 20 µM | 2,500 tested, 61% active | AID 540281
MG interference = colorimetric interference in Scp-1 counter-screen | shares compounds with Scp1 inh | Colorimetric interference counterscreen, malachite green absorbance 630 nm | apparent inhibition (interference), % at 20 µM | 2,500 tested, under 10 active;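 also: compounds added after enzyme reaction finished so only phosphate colour detection is probed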
Scp1 DSF = Scp-1 (human) binding by thermal shift; AID 540329; thermal shift relative to vanadate control, % at 40 µM; Recombinant SCP1, Sypro Orange thermal shift Tm; 1,500 tested, 25% active; shares compounds with Scp1 inh;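 active = substances whose mean melting-temperature shift, as a percentage of the reference inhibitor's shift, reaches about 5.3%, limit read from the data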
Numbers stand for hits; - = inactive; . = not tested or not shown. A selection: hits, their analogues and other compounds. The true share with any hit is near 1.8%.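 The calls were made as follows, unless noted: active = inhibition of at least 30% at 20 µM; inactive = the rest.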

SMILES	STEP block	SUMO1-SIM PPI	DNMT1 block	HKDC1 inh	Scp1 inh	LMPTP inh	Scp-1 conf	MG interference	others
C/C(=N\Nc1ccc(Cl)c(C(=O)O)c1)c1cccs1	-	-	-	-	-	-	.	.
COc1ccc(NC(=O)CN2C(=O)C(c3ccccc3)=NC23CCCCCC3)cc1	-	-	-	-	58.6	-	-	-
Cc1ccc(C(=O)NCCCNC(=O)COc2ccc(Cl)cc2)cn1	-	-	-	-	-	-	.	.
CSc1ccc(NC(=O)Nc2ccc(C(=O)NCC(=O)O)cc2)cc1	-	-	-	-	52.0	-	35.9	-	Scp1 DSF=6.0
C=CCn1c(C)cc(C2=NNC(=Nc3ccc(C)cc3)SC2)c1C	-	-	-	-	-	-	.	.
CCOC(=O)C1CCCN(c2c(NCCN3CCCCC3CC)c(=O)c2=O)C1 (stereo not drawn)	-	-	-	-	56.8	-	-	-
O=C(NNS(=O)(=O)c1cccc(Cl)c1)c1cc(-c2ccc(F)cc2)nc2ccccc12	-	-	-	-	-	-	.	.
OC(c1ccco1)c1nc(-c2cccs2)cs1 (stereo not drawn)	-	-	-	.	.	-	.	.
O=C(NCc1ccccc1)C(c1ccccc1)N(C(=O)c1csnn1)c1ccccc1 (stereo not drawn)	-	-	-	-	-	-	.	.
COc1ccc(OC)c(S(=O)(=O)N2CCC(C(=O)NCC3CCCO3)CC2)c1 (stereo not drawn)	-	-	-	-	92	-	-	-
O=C(O)CCCCCCCCCC(=O)c1cccs1	-	-	-	-	81.1	-	-	-
COCCC(=O)N1CCC(Oc2ccc(C(=O)NC3CCOC(C)(C)C3)cc2)CC1 (stereo not drawn)	-	-	-	-	-	-	.	.
Cc1ccccc1Cn1ccc(NC(=O)c2cc3ncc(Br)cn3n2)n1	-	-	-	-	-	-	.	.
Cc1ccc(NC(=O)C2CCCN2S(=O)(=O)c2ccc3c(c2)n(C)c(=O)c(=O)n3C)cc1 (stereo not drawn)	-	-	-	-	-	-	.	.
COc1ccc(/C=N/N=C2/NC(=O)C(CC(=O)O)S2)cc1OCc1ccccc1Cl (stereo not drawn)	-	-	-	-	81	-	72	-	Scp1 DSF=-
COc1ccc(C)cc1NC(=O)C(CCS(C)(=O)=O)NC(C)=O (stereo not drawn)	-	-	-	-	-	-	.	.
COc1ccc(CCNC(=O)Cc2cc3c(cc2[N+](=O)[O-])OCO3)cc1OC	-	-	-	-	-	-	.	.
CC(C)c1ccc(NC(=O)c2cccc(Br)c2)cc1	-	-	-	-	-	-	.	.
CCOc1cc(C2C3=C(CC(C)(C)CC3=O)N(CCOC)C3=C2C(=O)CC(C)(C)C3)ccc1OC	-	-	-	-	54	-	-	-
Cc1cc(NC(=O)CSc2nnc(CNC(=O)c3ccccc3)o2)no1	-	-	-	-	-	-	.	.
O=c1c2cc(Cl)ccc2nc(-c2ccc([N+](=O)[O-])cc2)n1O	-	-	-	-	-	-	.	.
COc1ccc(-c2csc(NC(=O)c3ccc(OCC(=O)N4CCOCC4)c(OC)c3)n2)cc1OC	-	-	-	-	-	-	.	.
OC(COC1CCCCC1)CN1CCCCC1 (stereo not drawn)	-	-	-	-	55.2	-	-	-
Cc1cc(C)c(S(C)(=O)=O)c(N(C)NC(=O)c2c(F)cccc2F)n1	-	-	-	-	68	-	-	-
CSCCC(NS(=O)(=O)c1ccc2c(c1)oc(=O)n2C)C(=O)NC1CCC(C)CC1 (stereo not drawn)	-	-	-	-	-	-	-	-
COc1ccccc1C(C)Nc1nc(-c2cccnc2)nc2ccccc12 (stereo not drawn)	-	-	-	-	61.3	-	-	-
Cc1ccc(S(=O)(=O)NN2C(=O)/C(=C/c3ccc(C(=O)O)cc3)SC2=S)cc1	-	-	-	-	63.7	-	-	-

Screening data as filed in PubChem.
